In experiment [1] the test system is Hepatovirus A. The experiment can be described thus: Antiviral activity against Hepatitis A virus infected african green monkey Vero cells at 10^-4 dilution of 5 mg/ml by plaque formation assay. It counts as functional. The gist of the method:
(§1)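 Compound dilutions prepared from a 5 mg/mL DMSO stock, using the maximum non-toxic dilution for Vero cells over 3 days; 0.1 mL virus (10³) mixed with 0.1 mL compound for 1 h at room temperature; mixture inoculated onto washed Vero monolayers in 12-well plates and adsorbed at 37 °C; 2× MEM/agarose overlay applied; read-out % reduction in plaque count versus untreated virus control.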

The subject of experiment [2] is Bacillus subtilis. The experiment can be described thus: Antibacterial activity against Bacillus subtilis NCTC 1040 at 4 mg/ml by agar disk diffusion assay. It counts as functional. Conditions: read-out: DIZ.
The test system of experiment [3] is Human alphaherpesvirus 1. The experiment can be described thus: Antiviral activity against HSV1 infected african green monkey Vero cells at 10^-4 dilution of 5 mg/ml by plaque formation assay. It counts as functional. The gist of the method:
as §1

Experiment [4] relates to Candida albicans. Nature of the experiment: Antifungal activity against Candida albicans IMRU 3669 at 4 mg/ml by agar disk diffusion assay. Type of experiment: functional. To be noted: read-out: DIZ.
In experiment [5] the test system is Aspergillus niger. Nature of the experiment: Antifungal activity against Aspergillus niger IMI 31726 at 4 mg/ml by agar disk diffusion assay. It counts as functional. To be noted: read-out: DIZ. On the technique in general: Agar diffusion results depend on both activity and mobility in agar.
Experiment [6] concerns Staphylococcus aureus. The experiment can be described thus: Antibacterial activity against Staphylococcus aureus NCTC 7447 at 4 mg/ml by agar disk diffusion assay. It counts as functional. Conditions: read-out: DIZ.
In experiment [7] the test system is Salmonella typhi. Nature of the experiment: Antibacterial activity against Salmonella typhi NCIMB 9331 at 4 mg/ml by agar disk diffusion assay. Type of experiment: functional, Salmonella enterica subsp. enterica serovar Typhi. To be noted: Salmonella enterica, read-out: DIZ.
Experiment [8] relates to Escherichia coli. Nature of the experiment: Antibacterial activity against Escherichia coli NCTC 10416 at 4 mg/ml by agar disk diffusion assay. To be noted: read-out: DIZ. It counts as functional.
The subject of experiment [9] is Coxsackievirus B4. The experiment can be described thus: Antiviral activity against Coxsackievirus B4 infected african green monkey Vero cells at 10^-4 dilution of 5 mg/ml by plaque formation assay. It counts as functional, organism-based. In short, it runs like this:
as §1

Each structure is given as a SMILES string. Calls of active or inactive are those of the source. No cut-off for these calls is given here.

Regarding `N=C1C(=S)N(c2ccc(Br)cc2)C(=O)N1c1ccc(Cl)c(C(F)(F)F)c1`, the outcome in [1] and in experiment [9] was inactive. Further, the zone of inhibition at 4000 µg/mL was 16 mm in [2]; 16 mm in [4]; 16 mm in experiment [5]; 17.5 mm in experiment [6]; 16.5 mm in experiment [7]; 18 mm in [8]. The molecule also yielded an Activity in experiment [3] of 50%.

For the origin of these results see ChEMBL document CHEMBL1155362, “Synthesis, characterization and derivatization of some novel types of mono- and bis-imidazolidineiminothiones and imidazolidineiminodithiones with antitumor, antiviral, antibacterial and antifungal activities--part I” (Eur J Med Chem, 2009).
